This is an account of results in paper PMC9939360 (Acta Pharmaceutica Sinica. B, 2022).

The target of data set [1] is T1, hM4 mAChR (Homo sapiens, UniProt P08173).
T1 sequence (P08173 1-479): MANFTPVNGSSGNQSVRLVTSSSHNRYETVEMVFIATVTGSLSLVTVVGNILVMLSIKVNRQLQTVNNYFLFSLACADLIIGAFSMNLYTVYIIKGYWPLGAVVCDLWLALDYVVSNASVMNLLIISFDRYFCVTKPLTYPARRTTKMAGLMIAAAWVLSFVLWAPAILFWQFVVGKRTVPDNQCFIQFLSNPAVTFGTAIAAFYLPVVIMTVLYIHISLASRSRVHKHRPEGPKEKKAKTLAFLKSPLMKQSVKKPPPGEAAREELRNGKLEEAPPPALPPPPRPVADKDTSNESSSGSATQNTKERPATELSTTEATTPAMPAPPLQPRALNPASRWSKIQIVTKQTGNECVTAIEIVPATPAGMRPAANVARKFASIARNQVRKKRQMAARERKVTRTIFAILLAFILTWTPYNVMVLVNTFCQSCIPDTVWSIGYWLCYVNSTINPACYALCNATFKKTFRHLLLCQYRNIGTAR
It counts as binding. As to conditions: for LogαACh (logarithm of the binding cooperativity factor between M4-PAMs and ACh): CHO cells stably expressing hM4, mean ± SEM. In outline:
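Intact FlpIn CHO cells stably expressing human M4 were grown in DMEM/5% FBS, plated at 20,000 per well and grown overnight at 37 °C. After PBS washes, cells were incubated with an ACh concentration series, with or without increasing test compound concentrations, plus [3H]-NMS (~0.1 nmol/L). Atropine (10 μmol/L) defined nonspecific binding. Cells were washed with ice-cold 0.9% NaCl and counted by scintillation. KB and α came from an allosteric ternary complex model fit.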

Data set [2] concerns the target T1, hM4 mAChR. The data set can be described thus: [35S]-GTPγS binding assay with ACh, operational model of allosterism. Format: biochemical. As to conditions: mean ± SEM; for LogβACh (logarithm of the activation cooperativity factors between ACh and M4-PAMs): determined by subtracting (α) from the (αβ) parameters; for LogαβACh (logarithm of the operational functional cooperativity factors between ACh and M4-PAMs) / Logτ (logarithm of the operational efficacy parameter of M4-PAMs as allosteric agonists): hM4 membranes. The method, boiled down:
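Membranes from FlpInCHO cells stably expressing wild-type human M4, 15 μg per assay, preincubated 60 min at 30 °C with 10 μmol/L GDP and ACh (10 nmol/L–10 mmol/L), with or without M4-PAMs (0.1–10 μmol/L). [35S]GTPγS (1 nmol/L, as added) then given for 30 min at 30 °C. Bound label collected on GF/B filters and counted by scintillation. Data fitted to an operational model of allosterism and agonism.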

The subject of data set [3] is M1, M2, M3 and M5. The data set can be described thus: Tango assay, selectivity over other muscarinic subtypes. Format: cell-based. In outline: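 HEK293 cells stably carrying a tTA-dependent luciferase reporter and a β-arrestin2–TEV fusion were kept in DMEM/10% FBS with puromycin and hygromycin B at 37 °C, 5% CO2. They were transfected, then replated on day 3 at 15,000–20,000 cells/well on poly-L-lysine. On day 4 test compound was added in HEPES/1× HBSS buffer, pH 7.4. On day 5, Bright-Glo luminescence was read after 15–20 min at room temperature (RLU). Carbachol served as reference agonist.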

Data set [4] relates to M4. As to conditions: rhesus monkeys; cited from earlier work.
The test system of data set [5] is M4. The conditions noted are these: humans; cited from earlier work.

Like-named read-outs stand apart in the source and are kept apart here. Marks after values point to notes of the source that are not given here.

Consider `CN1Cc2ccc(-c3nc(C#N)ccc3-c3cnn(CC4CCCC4)c3)cc2C1=O` [Compound 8, 5-(1-(cyclopentylmethyl)-1H-pyrazol-4-yl)-6-(2-methyl-3-oxoisoindolin-5-yl)picolinonitrile], for which, in data set [1], the Kb was 398 nM; the “LogαACh (logarithm of the binding cooperativity factor between M4-PAMs and ACh)” value (shortened to “LogαACh”) worked out at 1.7 ± 0.3. For the same molecule, in data set [2], the “LogβACh (logarithm of the activation cooperativity factors between ACh and M4-PAMs)” value (shortened to “LogβACh”) is 0.1 ± 0.3; the “LogαβACh (logarithm of the operational functional cooperativity factors between ACh and M4-PAMs)” value (shortened to “LogαβACh”) was 1.9 ± 0.2; the “Logτ (logarithm of the operational efficacy parameter of M4-PAMs as allosteric agonists)” value (“Logτ” below) turned out to be 0.3 ± 0.0.

Consider `Cc1ccc(-c2cnn(CC3CCCC3)c2)c(-c2ccc3c(c2)C(=O)N(C)C3)n1` [Compound 10, 6-(3-(1-(cyclopentylmethyl)-1H-pyrazol-4-yl)-6-methylpyridin-2-yl)-2-methylisoindolin-1-one], for which, in data set [1], the Kb was 316 nM; the “LogαACh” value was found to be 1.6 ± 0.2. For the same molecule, in data set [2], the “LogβACh” value was determined as 0.4 ± 0.2; the “LogαβACh” value is 2.0 ± 0.2; the “Logτ” value was found to be 0.7 ± 0.0.

With `Cc1ccc(-c2cnn(CC3CCCC3)c2)c(-c2ccc3c(c2)C(=O)NC3)n1` [Compound 11, 6-(3-(1-(cyclopentylmethyl)-1H-pyrazol-4-yl)-6-methylpyridin-2-yl)isoindolin-1-one], in data set [1], the Kb is 501 nM; the “LogαACh” value was determined as 1.4 ± 0.2. In data set [2], the “LogβACh” value is reported as 0.5 ± 0.3; the “LogαβACh” value is listed as 1.9 ± 0.2; the “Logτ” value was found to be 0.5 ± 0.0.

For `N#Cc1ccc(-c2cnn(CC3CCCC3)c2)c(-c2ccc3c(c2)C(=O)N(CCF)C3)n1` [Compound 12, 5-(1-(cyclopentylmethyl)-1H-pyrazol-4-yl)-6-(2-(2-fluoroethyl)-3-oxoisoindolin-5-yl)picolinonitrile], in data set [1], the Kb is 398 nM; the “LogαACh” value was found to be 1.4 ± 0.1. Also, in data set [2], the “LogβACh” value is listed as 1.1 ± 0.2; the “LogαβACh” value is reported as 2.5 ± 0.1 ^f; the “Logτ” value was determined as 0.5 ± 0.0. Besides, the “selectivity over other muscarinic acetylcholine receptor subtypes” value in data set [3] is “selective”.

Take `N#Cc1ccc(-c2cnn(CC3CCCC3)c2)c(-c2ccc3c(c2)C(=O)N(CCCF)C3)n1` [Compound 13, 5-(1-(cyclopentylmethyl)-1H-pyrazol-4-yl)-6-(2-(3-fluoropropyl)-3-oxoisoindolin-5-yl)picolinonitrile]: in data set [1], the Kb was 398 nM; the “LogαACh” value came to 1.6 ± 0.2. In data set [2], the “LogβACh” value amounted to 0.8 ± 0.2; the “LogαβACh” value was 2.4 ± 0.2 ^f; the “Logτ” value is reported as 0.6 ± 0.0.

`CC1(Cn2cc(-c3ccc(C#N)nc3-c3ccc4c(c3)C(=O)N([11CH3])C4)cn2)CCCC1` [[^11C]MK-6884]: the “peak striatal SUV” value in data set [4] is recorded as “ca. 1.2”; in data set [5] it was “ca. 2.5”.
